Assay results as given in paper PMC11336813 (Heliyon, 2024).
Like-named read-outs stand apart in the source and are kept apart here.

Experiments:
[1] = Total PER plasma concentration by HPLC-MS/MS; assay type: in vivo, children with epilepsy
Free = assay type: in vivo, children with epilepsy
Outline: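 Children aged 0–16 y on an unchanged oral PER dose for ≥4 weeks, dosed in the evening. Blood (2 mL, EDTA) drawn 8:00–10:00 a.m. next day, spun 1 610 ×g for 5 min, and plasma stored at −80 °C. Plasma (200 μL) ultrafiltered at 13 680 ×g for 20 min at 4 °C. Ultrafiltrate (40 μL) plus PER-D5 internal standard was methanol-precipitated, then run on C18 reversed-phase positive-mode MRM against a least-squares linear calibration.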

[2] = assay type: physicochemical; conditions: n = 5
plasma proteins = conditions: cited from earlier work
[3] = cited from earlier work
[4] = cited from earlier work; remark: listed apart in the source
CYP2C9 = conditions: human liver microsomes; cited from earlier work
CYP2C19 = conditions: human liver microsomes; cited from earlier work
CYP3A4 = conditions: human liver microsomes; cited from earlier work
[5] = 57 plasma samples, steady state
[6] = Group A: cotherapy enzyme inducers, n = 11
[7] = Group B: cotherapy not strong enzyme inducers/not inhibitors, n = 10
[8] = Group C: cotherapy enzyme inhibitors (VPA), n = 31
[9] = Group D: cotherapy enzyme inducers + VPA, n = 5
[10] = patient No. 25, PER 5 mg·d^−1 with VPA

Compound: N#Cc1ccccc1-c1cc(-c2ccccn2)cn(-c2ccccc2)c1=O [PER, Perampanel]
- Total concentration, range [1, 5]: 90.17 to 1867.73 ng/mL
- Total PER concentration, mean ± SD [1, 6]: 311.32 ± 190.14 ng/mL
- Total PER concentration, mean ± SD [1, 7]: 490.97 ± 255.71 ng/mL
- Total PER concentration, mean ± SD [1, 8]: 745.60 ± 415.53 ng/mL
- Total PER concentration, mean ± SD [1, 9]: 780.14 ± 459.18 ng/mL
- Total PER concentration, mean ± SD ([1]; VPA cotherapy, n = 36): 750.40 ± 415.02 ng/mL
- Total drug PER concentration ([1]; child No. 38, PER 2 mg·d^−1): 289.24 ng/mL
- Total PER concentration, mean ± SD ([1]; not VPA cotherapy, n = 21): 396.87 ± 236.55 ng/mL
- Total drug PER concentration [1, 10]: 1158.38 ng/mL
- Free concentration, range (Free; [5]): 0.42 to 23.14 ng/mL
- Free concentration, mean ± SD (Free; 57 plasma samples, steady state, oral PER 2.00–8.00 mg·d^−1): 8.09 ± 5.85 ng/mL
- Free PER concentration, mean ± SD (Free; [6]): 4.80 ± 3.70 ng/mL
- Free PER concentration, mean ± SD (Free; [7]): 5.28 ± 5.57 ng/mL
- Free PER concentration, mean ± SD (Free; [8]): 9.84 ± 5.66 ng/mL
- Free PER concentration, mean ± SD (Free; [9]): 10.09 ± 7.54 ng/mL
- Free PER concentration, mean ± SD (Free; VPA cotherapy, n = 36): 9.87 ± 5.83 ng/mL
- Free drug PER concentration (Free; child No. 38, PER 2 mg·d^−1): 1.95 ng/mL
- Free PER concentration, mean ± SD (Free; not VPA cotherapy, n = 21): 5.03 ± 4.57 ng/mL
- Free drug PER concentration (Free; [10]): 17.71 ng/mL
- Autosampler 5°C-8 h (x̄ ± s) ([2]; nominal 1 ng·mL^−1): 1.03 ± 0.05 ng/mL
- frozen at −20 °C for 15 days (x̄ ± s) ([2]; nominal 1 ng·mL^−1): 0.96 ± 0.09 ng/mL
- frozen at −20 °C for 30 days (x̄ ± s) ([2]; nominal 1 ng·mL^−1): 0.96 ± 0.08 ng/mL
- frozen at −80 °C for 45 days (x̄ ± s) ([2]; nominal 1 ng·mL^−1): 0.97 ± 0.02 ng/mL
- frozen at −80 °C for 60 days (x̄ ± s) ([2]; nominal 1 ng·mL^−1): 0.95 ± 0.07 ng/mL
- Short-term 4 h (x̄ ± s) ([2]; nominal 1 ng·mL^−1, room temperature (about 25 °C) 4 h): 1.01 ± 0.09 ng/mL
- Freeze-thaw Stability (x̄ ± s) ([2]; nominal 1 ng·mL^−1, three freeze–thaw cycles (−20 °C/room temperature)): 1.02 ± 0.05 ng/mL
- Autosampler 5°C-8 h (x̄ ± s) ([2]; nominal 10 ng·mL^−1): 9.99 ± 0.37 ng/mL
- frozen at −20 °C for 15 days (x̄ ± s) ([2]; nominal 10 ng·mL^−1): 9.99 ± 0.22 ng/mL
- frozen at −20 °C for 30 days (x̄ ± s) ([2]; nominal 10 ng·mL^−1): 9.79 ± 0.21 ng/mL
- frozen at −80 °C for 45 days (x̄ ± s) ([2]; nominal 10 ng·mL^−1): 10.03 ± 0.38 ng/mL
- frozen at −80 °C for 60 days (x̄ ± s) ([2]; nominal 10 ng·mL^−1): 10.85 ± 0.38 ng/mL
- Short-term 4 h (x̄ ± s) ([2]; nominal 10 ng·mL^−1, room temperature 4 h): 9.94 ± 0.42 ng/mL
- Freeze-thaw Stability (x̄ ± s) ([2]; nominal 10 ng·mL^−1, three freeze–thaw cycles): 9.99 ± 0.08 ng/mL
- Autosampler 5°C-8 h (x̄ ± s) ([2]; nominal 40 ng·mL^−1): 37.53 ± 1.46 ng/mL
- frozen at −20 °C for 15 days (x̄ ± s) ([2]; nominal 40 ng·mL^−1): 39.06 ± 1.06 ng/mL
- frozen at −20 °C for 30 days (x̄ ± s) ([2]; nominal 40 ng·mL^−1): 38.87 ± 1.52 ng/mL
- frozen at −80 °C for 45 days (x̄ ± s) ([2]; nominal 40 ng·mL^−1): 43.90 ± 1.23 ng/mL
- frozen at −80 °C for 60 days (x̄ ± s) ([2]; nominal 40 ng·mL^−1): 43.64 ± 1.27 ng/mL
- Short-term 4 h (x̄ ± s) ([2]; nominal 40 ng·mL^−1, room temperature 4 h): 38.09 ± 1.40 ng/mL
- Freeze-thaw Stability (x̄ ± s) ([2]; nominal 40 ng·mL^−1, three freeze–thaw cycles): 37.39 ± 0.53 ng/mL
- Autosampler 5°C-8 h (x̄ ± s) ([2]; nominal 120 ng·mL^−1): 113.16 ± 0.76 ng/mL
- frozen at −20 °C for 15 days (x̄ ± s) ([2]; nominal 120 ng·mL^−1): 121.27 ± 3.40 ng/mL
- frozen at −20 °C for 30 days (x̄ ± s) ([2]; nominal 120 ng·mL^−1): 119.85 ± 2.22 ng/mL
- frozen at −80 °C for 45 days (x̄ ± s) ([2]; nominal 120 ng·mL^−1): 130.97 ± 2.18 ng/mL
- frozen at −80 °C for 60 days (x̄ ± s) ([2]; nominal 120 ng·mL^−1): 132.67 ± 1.39 ng/mL
- Short-term 4 h (x̄ ± s) ([2]; nominal 120 ng·mL^−1, room temperature 4 h): 111.97 ± 2.47 ng/mL
- Freeze-thaw Stability (x̄ ± s) ([2]; nominal 120 ng·mL^−1, three freeze–thaw cycles): 115.95 ± 6.88 ng/mL
- Bound to plasma proteins (plasma proteins; after oral administration): 95%
- Free PER available to exert pharmacological effects (plasma proteins): 5%
- Plasma half-life [3]: approximately 105 h
- Decrease of mean PER AUC values ([3]; with OXC): 50%
- Decrease in blood concentration ([3]; with drugs that induce liver CYP3A4/5): 2–3 fold
- Decrease in PER plasma concentrations ([3]; with enzyme-induced AEDs (OXC, CBZ, PHB)): 2–3 fold
- Reference range of blood (total) PER concentration [4]: 86 to 1000 ng/mL

Compound: CCCC(CCC)C(=O)O [VPA, valproic acid]
- Inhibition of CYP2C9 activity (CYP2C9): potent inhibition
- Inhibitory effect on CYP2C19 (CYP2C19): minor inhibitory effects
- Inhibitory effect on CYP3A4 (CYP3A4): minor inhibitory effects
